From ChEMBL document CHEMBL1134398, “Synthesis, structure-activity relationships, and pharmacokinetic profiles of nonpeptidic difluoromethylene ketones as novel inhibitors of human chymase” (J Med Chem, 2001)
Calls of active or inactive are those of the source. The rule behind the calls is not given here.

Experiments:
Chymase = target: T1, Chymase (Homo sapiens, UniProt P23946); experiment: In vitro inhibitory activity was determined against human heart chymase
T1 sequence (P23946 whole entry): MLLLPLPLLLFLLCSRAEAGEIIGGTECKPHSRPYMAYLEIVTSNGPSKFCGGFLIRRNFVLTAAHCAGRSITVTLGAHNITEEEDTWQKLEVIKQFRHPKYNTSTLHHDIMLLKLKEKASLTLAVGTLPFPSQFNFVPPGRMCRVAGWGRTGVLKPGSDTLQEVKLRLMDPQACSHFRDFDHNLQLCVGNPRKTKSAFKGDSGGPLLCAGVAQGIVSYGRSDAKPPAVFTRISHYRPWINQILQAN

[1] = The selectivity was determined for chymotrypsin to that of chymase
[2] = Bioavailability administered orally at a dose of 10 mg/kg to rats; format: ADME, organism-based; conditions: rat, in vivo, po, read-out: BA
Procedure, shortened: (§1)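 10 mg/kg by gavage to fasted male rats (suspension 10 mg/mL, 0.5% HPMC) or male beagles (solution 2.5 mg/mL, DMSO–PEG-400–1 M HCl–saline 2:38:10:50), n=3. Plasma sampled up to 24 h, assayed by LC–MS/MS. Cmax and Tmax taken from measured values. BA = (AUCpo×dose iv)/(AUCiv×dose po)×100, using 1 mg/kg iv.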

[3] = (§2) Steady state volume of distribution was determined; format: ADME, organism-based, Canis lupus familiaris; conditions: dog, in vivo; read-out: Vdss
Procedure, shortened: (§3)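 Male Sprague–Dawley rats (204–222 g) and male beagles (11.4–12.5 kg), n=3 each, fasted 18 h before and 4 h after dosing. Plasma sampled up to 24 h, quantified by LC–MS/MS with internal standard. AUC 0–infinity.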

[4] = Plasma administration to dogs; format: ADME, organism-based, Canis lupus familiaris; conditions: dog; procedure, shortened: as §3
Mast cell protease 9 = target: T2, Mast cell protease 9 (Mus musculus, UniProt O35164); experiment: Inhibitory activity against mouse peritoneal chymase
T2 sequence (O35164 whole entry): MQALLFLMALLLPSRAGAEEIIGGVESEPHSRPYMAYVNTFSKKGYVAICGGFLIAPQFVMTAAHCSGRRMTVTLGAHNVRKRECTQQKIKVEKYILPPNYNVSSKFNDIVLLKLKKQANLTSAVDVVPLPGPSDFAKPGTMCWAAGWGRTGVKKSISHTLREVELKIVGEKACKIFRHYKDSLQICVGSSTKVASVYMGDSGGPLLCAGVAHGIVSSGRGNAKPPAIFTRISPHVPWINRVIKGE
Procedure, shortened: (§4)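 Chymotrypsin-type assay: purified enzyme hydrolyzes succinyl-Ala-Ala-Pro-Phe-p-nitroanilide, with p-nitroaniline release followed at 405 nm. Ki derived, as means ± SEM of three independent experiments. Human heart chymase was a purified preparation.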

[5] = Half life was evaluated after intravenous administration to dogs; format: ADME, organism-based, Canis lupus familiaris; conditions: dog, in vivo; procedure, shortened: as §3
[6] = Half life was evaluated after intravenous administration to rats; format: ADME, organism-based; conditions: rat, in vivo; procedure, shortened: as §3
[7] = Pharmacokinetic parameter AUC after intravenous administration to dogs; format: ADME, organism-based, Canis lupus familiaris; conditions: dog, in vivo; procedure, shortened: as §3
Cathepsin G = target: T3, Cathepsin G (Homo sapiens, UniProt P08311); experiment: Inhibitory activity against human cathepsin G; procedure, shortened: as §4
T3 sequence (P08311 whole entry): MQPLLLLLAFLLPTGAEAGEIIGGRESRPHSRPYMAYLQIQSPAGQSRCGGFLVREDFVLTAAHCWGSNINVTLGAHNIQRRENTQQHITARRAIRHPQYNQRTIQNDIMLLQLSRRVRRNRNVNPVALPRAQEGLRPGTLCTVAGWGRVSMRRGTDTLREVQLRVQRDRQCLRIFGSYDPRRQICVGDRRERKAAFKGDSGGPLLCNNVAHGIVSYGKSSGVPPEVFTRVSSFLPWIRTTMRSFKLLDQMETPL

[8] = Plasma administration to rats; format: ADME, organism-based; conditions: rat; procedure, shortened: as §3
[9] = Pharmacokinetic parameter AUC after oral administration to dogs; format: ADME, organism-based, Canis lupus familiaris; conditions: dog, in vivo; procedure, shortened: as §1
[10] = Maximum plasma concentration after oral administration to dogs at a dose of 10 mg/kg; format: ADME, organism-based, Canis lupus familiaris; design: dose 10 mg/kg, route oral; conditions: dog; procedure, shortened: as §1
[11] = target: Prothrombin (Homo sapiens) (UniProt P00734); experiment: Inhibitory activity against human plasma thrombin (10 uM); No inhibition; format: cell-free
[12] = Pharmacokinetic parameter AUC after oral administration to rats; format: ADME, organism-based; conditions: rat, in vivo; procedure, shortened: as §1
[13] = Pharmacokinetic parameter AUC after intravenous administration to rats; format: ADME, organism-based; conditions: rat, in vivo; procedure, shortened: as §3
[14] = Maximum plasma concentration after oral administration to rats; format: ADME, organism-based; design: route oral; conditions: rat; procedure, shortened: as §1
[15] = target: Angiotensin-converting enzyme (Homo sapiens) (UniProt P12821); experiment: Inhibitory activity against human angiotensin I converting enzyme (10 uM); No inhibition
[16] = Time to reach Cmax after oral administration to dogs; format: ADME, organism-based, Canis lupus familiaris; conditions: dog, in vivo; procedure, shortened: as §1
[17] = Time to reach Cmax after oral administration to rats; format: ADME, organism-based; conditions: rat, in vivo; procedure, shortened: as §1
[18] = Bioavailability administered orally at a dose of 10 mg/kg to dogs; format: ADME, organism-based, Canis lupus familiaris; conditions: dog, in vivo, po, read-out: BA; procedure, shortened: as §1
[19] = as §2; format: ADME, organism-based; conditions: rat, in vivo; read-out: Vdss; procedure, shortened: as §3
[20] = target: T4, Neutrophil elastase (Homo sapiens) (UniProt P08246); experiment: Inhibitory activity against human leukocyte elastase (10 uM); No inhibition
T4 sequence (whole entry): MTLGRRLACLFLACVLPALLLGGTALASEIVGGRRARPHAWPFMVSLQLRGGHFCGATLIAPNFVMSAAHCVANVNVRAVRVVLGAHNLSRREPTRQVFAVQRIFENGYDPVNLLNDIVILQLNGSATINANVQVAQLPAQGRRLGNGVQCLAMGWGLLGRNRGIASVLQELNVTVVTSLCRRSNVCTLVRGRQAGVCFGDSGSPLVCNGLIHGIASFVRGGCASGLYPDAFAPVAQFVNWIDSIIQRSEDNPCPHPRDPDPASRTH

Angiotensin-converting enzyme (Homo sapiens), sequence (P12821 whole entry): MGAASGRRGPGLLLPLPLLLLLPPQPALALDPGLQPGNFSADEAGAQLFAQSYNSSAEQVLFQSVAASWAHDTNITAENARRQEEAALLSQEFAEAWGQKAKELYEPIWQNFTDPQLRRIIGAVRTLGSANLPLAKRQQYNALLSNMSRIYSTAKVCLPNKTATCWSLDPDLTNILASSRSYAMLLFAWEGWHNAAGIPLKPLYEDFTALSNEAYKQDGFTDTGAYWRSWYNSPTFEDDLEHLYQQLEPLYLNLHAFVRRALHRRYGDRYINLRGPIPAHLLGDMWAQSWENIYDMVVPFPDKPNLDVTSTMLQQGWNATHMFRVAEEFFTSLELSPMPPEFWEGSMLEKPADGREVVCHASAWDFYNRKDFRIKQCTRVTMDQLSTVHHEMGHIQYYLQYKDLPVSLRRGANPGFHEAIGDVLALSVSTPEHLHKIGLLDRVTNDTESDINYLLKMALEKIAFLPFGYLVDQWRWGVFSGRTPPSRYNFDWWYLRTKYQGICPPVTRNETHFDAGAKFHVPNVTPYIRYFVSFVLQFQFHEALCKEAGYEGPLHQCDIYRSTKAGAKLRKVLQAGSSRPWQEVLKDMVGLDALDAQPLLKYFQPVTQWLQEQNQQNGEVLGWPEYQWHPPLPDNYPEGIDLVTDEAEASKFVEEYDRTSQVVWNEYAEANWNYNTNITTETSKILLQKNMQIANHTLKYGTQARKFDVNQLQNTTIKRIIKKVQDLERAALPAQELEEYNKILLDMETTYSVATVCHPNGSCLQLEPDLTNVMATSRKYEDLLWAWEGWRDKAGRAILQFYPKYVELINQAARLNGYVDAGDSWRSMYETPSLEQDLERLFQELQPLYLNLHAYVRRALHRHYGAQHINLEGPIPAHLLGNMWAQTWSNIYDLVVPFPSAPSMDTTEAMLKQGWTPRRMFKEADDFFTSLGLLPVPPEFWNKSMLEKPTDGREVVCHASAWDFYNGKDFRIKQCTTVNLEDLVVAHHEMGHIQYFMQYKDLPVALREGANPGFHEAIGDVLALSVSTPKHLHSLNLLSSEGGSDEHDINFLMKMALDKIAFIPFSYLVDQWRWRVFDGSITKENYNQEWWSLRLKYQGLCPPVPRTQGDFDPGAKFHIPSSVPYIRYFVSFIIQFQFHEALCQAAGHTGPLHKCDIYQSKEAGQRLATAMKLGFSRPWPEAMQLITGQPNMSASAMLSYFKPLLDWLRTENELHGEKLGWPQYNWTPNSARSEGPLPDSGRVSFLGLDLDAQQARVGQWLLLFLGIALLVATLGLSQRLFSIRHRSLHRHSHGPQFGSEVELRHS

## CCNC(=O)CNC(=O)C(F)(F)C(=O)C(Cc1ccccc1)NC(=O)Cn1c(-c2cccc(C)c2)ncc(N)c1=O (stereo unspecified)
Chymase
  Ki: 7.71 nM

## Cc1cccc(-c2ncc(N)c(=O)n2CC(=O)NC(Cc2ccccc2)C(=O)C(F)(F)C(=O)NCC(=O)O)c1 (stereo unspecified)
Chymase
  Ki: 16.9 nM

## Cc1cccc(-c2ncc(N)c(=O)n2CC(=O)NC(Cc2ccccc2)C(=O)C(F)(F)C(N)=O)c1 (stereo unspecified)
Chymase
  Ki: 13.3 nM

## Cc1cccc(-c2ncc(N)c(=O)n2CC(=O)NC(Cc2ccccc2)C(=O)C(F)(F)C(=O)Nc2ccc(C(=O)O)cc2)c1 (stereo unspecified)
Chymase
  Ki: 16.6 nM

## Cc1cccc(-c2ncc(N)c(=O)n2CC(=O)NC(Cc2ccccc2)C(=O)C(F)(F)C(=O)N(C)C)c1 (stereo unspecified)
Chymase
  Ki: 489 nM

## Cc1cccc(-c2ncc(N)c(=O)n2CC(=O)NC(Cc2ccccc2)C(=O)C(F)(F)C(=O)NCC(=O)N2CCCCC2)c1 (stereo unspecified)
Chymase
  Ki: 10.2 nM

## Cc1cccc(-c2ncc(N)c(=O)n2CC(=O)NC(Cc2ccccc2)C(=O)C(F)(F)F)c1 (stereo unspecified)
Chymase
  Ki: 50.6 nM

## CNC(=O)C(F)(F)C(=O)C(Cc1ccccc1)NC(=O)Cn1c(-c2cccc(C)c2)ncc(N)c1=O (stereo unspecified)
Chymase
  Ki: 90.7 nM

## Cc1cccc(-c2ncc(N)c(=O)n2CC(=O)NC(Cc2ccccc2)C(=O)C(F)(F)C(=O)NCCC(=O)O)c1 (stereo unspecified)
[1]
  Selectivity: 62.2
Chymase
  Ki: 23 nM

## Cc1cccc(-c2ncc(N)c(=O)n2CC(=O)NC(Cc2ccccc2)C(=O)C(F)(F)C(=O)O)c1 (stereo unspecified)
Chymase
  Ki: > 10000 nM

## COc1cccc(-c2ncc(N)c(=O)n2CC(=O)NC(Cc2ccccc2)C(=O)C(F)(F)C(=O)NCc2ccccc2)c1 (stereo unspecified)
Chymase
  Ki: 13.8 nM

## CCCCCNC(=O)C(F)(F)C(=O)C(Cc1ccccc1)NC(=O)Cn1c(-c2cccc(C)c2)ncc(N)c1=O (stereo unspecified)
Chymase
  Ki: 18.5 nM

## CCN(CC)C(=O)CCNC(=O)C(F)(F)C(=O)C(Cc1ccccc1)NC(=O)Cn1c(-c2cccc(C)c2)ncc(N)c1=O (stereo unspecified)
Chymase
  Ki: 33.7 nM

## Cc1cccc(-c2ncc(N)c(=O)n2CC(=O)NC(Cc2ccccc2)C(=O)C(F)(F)C(=O)NCc2ccccc2)c1 (stereo unspecified)
[1]
  Selectivity: 114
Chymase
  Ki: 16.9 nM

## COC(=O)CNC(=O)C(F)(F)C(=O)C(Cc1ccccc1)NC(=O)Cn1c(-c2cccc(C)c2)ncc(N)c1=O (stereo unspecified)
Chymase
  Ki: 10.2 nM

## Cc1cccc(-c2ncc(N)c(=O)n2CC(=O)NC(Cc2ccccc2)C(=O)C(F)(F)C(=O)Nc2cccc(C(=O)O)c2)c1 (stereo unspecified)
Chymase
  Ki: 9.7 nM

## CCN(CC)C(=O)CNC(=O)C(F)(F)C(=O)C(Cc1ccccc1)NC(=O)Cn1c(-c2cccc(C)c2)ncc(N)c1=O (stereo unspecified)
Chymase
  Ki: 9.32 nM

## Nc1cnc(-c2ccncc2)n(CC(=O)NC(Cc2ccccc2)C(=O)C(F)(F)C(=O)NCc2ccccc2)c1=O (stereo unspecified)
Chymase
  Ki: 84.7 nM

## Nc1cnc(-c2cccc(Cl)c2)n(CC(=O)NC(Cc2ccccc2)C(=O)C(F)(F)C(=O)NCc2ccccc2)c1=O (stereo unspecified)
[2]
  bioavailability: 17%
[3]
  Vd: 0.257 L/kg
[4]
  clearance: 3.25 mL/min/kg
Mast cell protease 9
  Ki: 1260 nM
[5]
  half-life: 1.4 h
[6]
  half-life: 2.1 h
[7]
  AUC: 5720 ng·h/mL
Cathepsin G
  Ki: 1390 nM
[8]
  clearance: 2.28 mL/min/kg
[9]
  AUC: 18500 ng·h/mL
[10]
  Cmax: 7320 ng/mL
[11]
  NI: inactive
[12]
  AUC: 12100 ng·h/mL
[13]
  AUC: 7330 ng·h/mL
[14]
  Cmax: 1520 ng/mL
[15]
  NI: inactive
[16]
  Tmax: 0.7 h
[17]
  Tmax: 1.3 h
[18]
  bioavailability: 32%
[19]
  Vd: 0.369 L/kg
[20]
  NI: inactive

## Nc1cnc(-c2ccccc2)n(CC(=O)NC(Cc2ccccc2)C(=O)C(F)(F)C(=O)NCc2ccccc2)c1=O (stereo unspecified)
Chymase
  Ki: 32.5 nM

## Cc1cccc(-c2ncc(N)c(=O)n2CC(=O)NC(Cc2ccccc2)C(=O)C(F)(F)C(=O)NCC(=O)N2CCCCCC2)c1 (stereo unspecified)
Chymase
  Ki: 3.56 nM

## Nc1cnc(-c2ccc(F)cc2)n(CC(=O)NC(Cc2ccccc2)C(=O)C(F)(F)C(=O)NCc2ccccc2)c1=O (stereo unspecified)
[1]
  Selectivity: 7.45
Chymase
  Ki: 440 nM

## CCOC(=O)C(F)(F)C(=O)C(Cc1ccccc1)NC(=O)Cn1c(-c2cccc(C)c2)ncc(N)c1=O (stereo unspecified)
Chymase
  Ki: > 10000 nM

## Nc1cnc(-c2cccnc2)n(CC(=O)NC(Cc2ccccc2)C(=O)C(F)(F)C(=O)NCc2ccccc2)c1=O (stereo unspecified)
Chymase
  Ki: 74.3 nM

## Cc1cccc(-c2ncc(N)c(=O)n2CC(=O)NC(Cc2ccccc2)C(=O)C(F)(F)C(=O)NCC(N)=O)c1 (stereo unspecified)
[1]
  Selectivity: 120
Chymase
  Ki: 12 nM

## Nc1cnc(-c2cccc(F)c2)n(CC(=O)NC(Cc2ccccc2)C(=O)C(F)(F)C(=O)NCc2ccccc2)c1=O (stereo unspecified)
Chymase
  Ki: 15.7 nM

## Cc1cccc(-c2ncc(N)c(=O)n2CC(=O)NC(Cc2ccccc2)C(=O)C(F)(F)C(=O)NCc2cccnc2)c1 (stereo unspecified)
Chymase
  Ki: 28.9 nM
